Screens from PubChem BioAssay.
Rows were chosen to be rich in hits. Some 3.5% of all compounds tested hit in one or more screens of this group.
MrgX1 allo act = positive allosteric modulators of MrgX1, primary screen, HEK293 cells, Fluo-4 calcium flux. Mas-related G-protein coupled receptor member X1 (Homo sapiens), Q96LB2. FDSS; hits give high values. B-score at 10 µM. 310,000 compounds, 0.63% hits. AID 588675, 2011;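 active = plate-corrected calcium response at least 3 library SD above typical, normal starting fluorescence, not activating the receptor alone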;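 also: compound read alongside a low EC10 to EC30 dose of BAM8-22 agonist; peak minus trough fluorescence over baseline measured at the second addition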
Target sequence (Q96LB2 whole entry, looked up): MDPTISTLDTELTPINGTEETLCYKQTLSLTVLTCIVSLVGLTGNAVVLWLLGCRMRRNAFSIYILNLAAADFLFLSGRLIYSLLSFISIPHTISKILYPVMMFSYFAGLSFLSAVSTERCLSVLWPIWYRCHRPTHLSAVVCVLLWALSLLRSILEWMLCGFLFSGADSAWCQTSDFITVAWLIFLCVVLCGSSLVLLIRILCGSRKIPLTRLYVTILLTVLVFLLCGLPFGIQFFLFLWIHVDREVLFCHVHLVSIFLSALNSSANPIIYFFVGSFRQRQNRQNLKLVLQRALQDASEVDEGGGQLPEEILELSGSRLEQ
MrgX1 antag = antagonists of human MrgX1 receptor, primary screen, HEK293 cells, Fluo-4 calcium flux; Mas-related G-protein coupled receptor member X1 (Homo sapiens), Q96LB2; BAM8-22 antagonism; hits give low values; B-score at 10 µM; 310,000 compounds, 1.3% hits; AID 588676, 2011;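 active = calcium-response B-score plate-corrected more than 3 library SD below zero, starting fluorescence within 5 deviations, no agonist response on first addition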;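 also: peak minus trough fluorescence over baseline after final BAM8-22 challenge near maximal dose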
RGS4 block = RGS4 inhibitors, primary screen, cell-based, HEK293 M3R inducible RGS4, calcium flux; Regulator of G-protein signaling 4 (Homo sapiens), P49798; Fluo-4 calcium flux; hits give high values; triggered by carbachol at its EC20; B-score at 10 µM; 310,000 compounds, 0.45% hits;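 active = B-score, a plate-corrected calcium signal, over three deviations above library mean, with baseline fluorescence within five deviations of library mean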;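 also: RGS4 expression induced by doxycycline in cells with stable M3 receptor; B-score is computed from the integrated fluorescence ratio over baseline after carbachol; higher B-score means a larger calcium signal and so more RGS4 inhibition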
Target sequence (P49798 whole entry, looked up): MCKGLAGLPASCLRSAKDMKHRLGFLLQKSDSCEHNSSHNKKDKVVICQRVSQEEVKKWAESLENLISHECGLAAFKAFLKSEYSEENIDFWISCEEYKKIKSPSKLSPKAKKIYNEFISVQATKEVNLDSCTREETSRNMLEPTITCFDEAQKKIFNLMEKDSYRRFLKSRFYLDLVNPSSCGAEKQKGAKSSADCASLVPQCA
MrgX1 agonist = agonists of human MrgX1 receptor, primary screen, HEK293 cells, Fluo-4 calcium flux | Fluo-4 calcium fluorescence, agonist mode; hits give high values | B-score at 10 µM | 310,000 compounds, 0.44% hits;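 active = calcium response B-score plate-corrected fluorescence ratio at least 3 library SD, with starting fluorescence B-score inside 5 SD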
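times = overnight plating, then 30 min 37 °C plus 30 min room-temperature dye loading | assay system = stable human MrgX1 HEK293 cell line | input = fifteen thousand cells per well | signal = kinetic calcium dye fluorescence, Fluo-4 NW | dosing = compound delivered in addition one of three | read-out = B-scored fluorescence response ratio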
RGS4 act = RGS4 potentiators or activators, primary screen, cell-based, HEK293 M3R inducible RGS4, calcium flux; carbachol calcium flux Fluo4; hits give low values; AID 463111, 2010; B-score at 10 µM; 310,000 compounds, 0.92% hits;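 active = B-score of the integrated calcium signal more than 4 SD below the library mean, with starting fluorescence not abnormally high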;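 also: negative B-score means reduced calcium response which marks RGS4 activation or potentiation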
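System – HEK293 FlpIn-TREx cells, stable M3R, doxycycline-inducible RGS4 · Reagent – ECmax carbachol challenge · Times – compound preincubation 20 min at room temperature before agonist · Technique – Fluo4 fluorescence kinetic imaging of calcium · Measure – B score of integrated Fluo4 ratio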
Of the large screens only hits and unclear results are named; the others gave an inactive call.

NC(=S)Nc1cccc(Cl)c1	none
C=CCNc1oc(/C=C/c2ccccc2)nc1C#N	none
CCCOc1ccc(-c2c(=O)n(O)c3ccccc3[n+]2[O-])cc1	none
Cc1cccc(NC(=O)Cn2cnc(S(=O)(=O)N3CCCC3)c2)c1C	none
CCC1CCCCN1S(=O)(=O)c1ccc(C(=O)Nc2nnc(C3CC3)o2)cc1 (stereo unspecified)	none
COc1ccccc1CNN	MrgX1 allo act 8
O=C(O)c1ccc(Cl)c(NC(=S)NC(=O)c2ccccc2[N+](=O)[O-])c1	none
O=C1NC(=S)/C(=C\c2ccc(-c3ccccc3Cl)o2)S1	RGS4 act -7.39
O=[N+]([O-])c1ccc(N2CCC(=NOCc3ccc(Cl)cc3)CC2)cc1	RGS4 act -8.2
COC(=O)C1CSC(C(=O)OC)N1C(=O)Nc1ccccc1 (stereo unspecified)	none
CCC(=O)c1ccccc1OCCCN1CCC(Cc2ccccc2)CC1	MrgX1 antag -5.6
CCOC(=O)Cn1cc(/C=N/N2C(=O)C3C4C=CC(C4)C3C2=O)c2ccccc21 (stereo unspecified)	none
COc1cccc(CNC(=O)c2ccccc2SCC(=O)N2CCCC2)c1	none
Cc1ccc(C2NC(c3ccc(C)cc3)C(C)C(=NO)C2C)cc1 (stereo unspecified)	MrgX1 allo act 12
CCOC(=O)C1(CCCc2ccccc2)CCN(C(=O)CN2CCOC2=O)CC1	MrgX1 allo act 7.3
CC(C)(C)C1CCc2c(C(=O)N/N=C/c3cccs3)csc2C1 (stereo unspecified)	none
CN(C)CCN(C(=O)c1ccc(S(=O)(=O)N(C)c2ccccc2)cc1)c1nc2cc3c(cc2s1)OCCO3	RGS4 act -7.8
Cc1cccc(-n2c(C)cc(/C=N/n3cnnc3)c2C)c1	RGS4 act -7.3
Cc1ccc(O)c(C(=O)c2cnc3c(c2)c(-c2ccc(F)cc2)c(C#N)c(=O)n3C)c1	none
Cc1cc(=O)[nH]c2ccc(S(=O)(=O)NCc3ccccc3)cc12	none
O=c1c2ccccc2nc(-c2ccc(Cl)c(Cl)c2)n1O	MrgX1 agonist 35
COc1cccc(CNC(=O)Cn2ccc3cc(S(=O)(=O)N4CCC(C)CC4)ccc32)c1	none
C=CCNCc1cc(=O)n2c(-c3ccccc3)csc2n1	RGS4 act -8.8
C/C(=N\NC(=S)NCCc1ccccc1)c1ccc(Cl)cc1Cl	RGS4 act -9.1
CCOC(=O)c1c(N2C(=O)Nc3ccccc3N2O)sc2c1CCCCC2	MrgX1 agonist 34.6
Cc1nnc(SCC(=O)Nc2nccs2)n(N)c1=O	none
C/C(=N\N=C(N)N)c1ccc(Cl)c(Cl)c1	MrgX1 allo act 14.1
COc1cccc(C(=O)Nc2nnc(-c3ccc(F)cc3)o2)c1	none
Cc1cc(C(=O)N/N=C/C(Cl)=C/c2ccccc2)c(C)o1	none
C[C@]12C(=O)N(c3ccc(Br)cc3)C(=O)N1[C@@H]1c3ccccc3OC[C@@H]1[C@H]2c1ccccc1	none
CCOc1ccc(S(=O)(=O)N2CCN(C(=O)Cc3ccc(S(=O)(=O)N4CCOCC4)s3)CC2)cc1	RGS4 act -7.27
COc1ccc(CCC(=O)N(C)CC(=O)Nc2ccc(N3CCOCC3)cc2)cc1	MrgX1 allo act 10.8
COc1ccc(NC(=O)COc2ccccc2C(=O)NCC(c2ccccc2)N(C)C)cc1Cl (stereo unspecified)	RGS4 act -9.4
Cc1ccc(NNC(=O)c2ccno2)cc1Cl	none
Cc1ccc2nc(N3C(=O)C(O)=C(C(=O)c4cc5ccccc5o4)C3c3cccs3)sc2c1 (stereo unspecified)	MrgX1 antag -5.65
COc1cc(SC)ccc1C(=O)NNC(=O)c1cc(C)oc1C	MrgX1 antag -4.84
NS(=O)(=O)c1ccc(CCNCc2ccccc2OCc2ccc(Cl)cc2)cc1	MrgX1 antag -7.22
Cc1ccc(NS(=O)(=O)c2cccc3nsnc23)cc1[N+](=O)[O-]	none
COC(=O)c1cc(NS(=O)(=O)c2ccc(Cl)c(N3C(=O)c4ccc(C(=O)O)cc4C3=O)c2)cc(C(=O)OC)c1	MrgX1 allo act 9.93
CC(=O)N1CCN(C(=O)COc2ccccc2C(=O)Nc2ccccc2)CC1	none
COc1ccc(-c2cc(C(=O)N(C)Cc3cccc(OC)c3OC)c3ccccc3n2)cc1OC	none
COc1ccc(Nc2nc(-c3cccc(OC)c3O)nc3ccccc23)cc1	RGS4 act -7.6
Nc1c(C(=O)N/N=C/c2ccccc2Cl)oc2nc(-c3ccccc3)cc(-c3ccco3)c12	MrgX1 antag -7.66
O=C1N/C(=N/O)S/C1=C/c1cccnc1	none
O=C(NCCc1c[nH]c2ccccc12)C(=O)NCC(c1ccco1)N1CCN(c2ccccc2)CC1 (stereo unspecified)	none
CN(C)CCNC(C(=O)Nc1cccc(C(F)(F)F)c1)c1ccccc1 (stereo unspecified)	RGS4 act -7.1
CC(Sc1nnc2c(n1)[nH]c1ccccc12)C(=O)N(C)C1CCCCC1 (stereo unspecified)	MrgX1 antag -7.18
COc1cc(CCC(O)CC(=O)CCc2ccccc2)ccc1O (stereo unspecified)	none
CC(C)(C)C(=O)O/N=C(\N)c1c(Cl)cccc1Cl	RGS4 act -9.09
O=c1oc2ccccc2cc1-c1nc2c(s1)CCc1ccccc1-2	MrgX1 antag -6.8
O=c1c2ccc([N+](=O)[O-])cc2ncn1CCOc1cccc(Br)c1	none
CCOC(=O)Cc1csc(NC(=O)c2ccc(Br)s2)n1	MrgX1 agonist 31
CCCCCC(=O)NNC(=O)c1c(O)c2ccccc2n(CC)c1=O	none
CC(C)Oc1ccc(C(=O)NC2CCCCC2)cc1	none
O=C(/C=C/c1ccc([N+](=O)[O-])cc1)/C=C/c1ccco1	RGS4 block 15.7
COc1ccc(Nc2nc(N)c([N+](=O)[O-])c(NC3CCCCC3)n2)cc1	RGS4 act -9.39
Cc1ccc(C(=O)O/N=C2\CC3CCC2(C)C3(C)C)cc1 (stereo unspecified)	MrgX1 allo act 6.6
COc1cc(/C=C/C(=O)O)ccc1O	none
C=CCN1C=CC=C/C1=C1\SC(=S)N(C)C1=O	RGS4 act -8.33
CC(=O)N1CCN(C2=Nc3cccc4cccc2c34)CC1	none
COc1ccc(/C=C(/C#N)C(=O)Nc2ccccc2C)cc1C(=O)O	none
O=Cc1c(NCc2cccc(F)c2)c2ccccc2[nH]c1=O	none
CCC(C)(C)n1nnnc1C(c1ccc2ncccc2c1)N1CCN(Cc2ccc3c(c2)OCO3)CC1 (stereo unspecified)	none
CCS(=O)(=O)C1=NSC2=NC(=O)/C(=C\c3ccc(OS(=O)(=O)c4ccccc4)c(OC)c3)C(=N)N21	MrgX1 allo act 33
CCOC(=O)CN(C#N)c1nc(N(C)C)nc(N(C)C)n1	none
CS(=O)(=O)c1ccc(C(=O)NC2CCCc3ccccc32)cc1 (stereo unspecified)	none
